Consider twelve molecules from ChEMBL document CHEMBL1133934, “Metabolic stabilization of benzylidene ketal M(2) muscarinic receptor antagonists via halonaphthoic acid substitution” (Bioorg Med Chem Lett, 2001).

Series [1] can be described thus: Pharmacokinetic property at the dose of 10 mg/kg (20% HPbetaCD) concentration in rat (0 to 6 hr) p.o. The note with it: in vivo, po.
For the next series, the system named is Rattus norvegicus. In words: Percent of Acetylcholine (ACh) released above baseline in rat striatum at the dose of 10 mg/kg p.o. (0-2h). The series is classed as functional. As to conditions: route oral. The method, boiled down: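 Rats dosed orally at 10 mg/kg in 20% HPβCD; microdialysis of striatum measuring ACh release over the 2 h experiment. Stimulation judged against pre-injection baseline, significance p < 0.05 by Duncan's multiple range statistic.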

The target in series [2] is T1, Muscarinic acetylcholine receptor M2 (Homo sapiens, UniProt P08172).
T1 sequence (P08172 whole entry): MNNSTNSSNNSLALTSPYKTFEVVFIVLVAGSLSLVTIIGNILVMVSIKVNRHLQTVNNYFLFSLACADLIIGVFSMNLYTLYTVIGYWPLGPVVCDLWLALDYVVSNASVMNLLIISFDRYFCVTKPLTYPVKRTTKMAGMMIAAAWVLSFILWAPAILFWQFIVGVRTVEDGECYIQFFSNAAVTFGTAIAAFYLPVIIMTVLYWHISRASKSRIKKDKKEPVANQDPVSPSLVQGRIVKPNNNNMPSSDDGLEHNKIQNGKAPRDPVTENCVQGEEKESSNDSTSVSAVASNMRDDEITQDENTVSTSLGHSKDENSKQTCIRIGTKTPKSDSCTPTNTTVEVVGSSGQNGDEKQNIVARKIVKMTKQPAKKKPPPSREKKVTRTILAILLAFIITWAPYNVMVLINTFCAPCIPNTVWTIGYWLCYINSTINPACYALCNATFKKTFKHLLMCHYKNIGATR
In words: Antagonistic activity against Muscarinic acetylcholine receptor M2. The class given is functional. Summed up:
(§1)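 Muscarinic receptor binding by a method described elsewhere; values are the mean of duplicates (SEM < 15%), each determination performed at least twice. Selectivity expressed as the ratio of M1 or M3 to M2 binding.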

In series [3] the target is T1, Muscarinic acetylcholine receptor M2. In words: Antagonistic activity against muscarinic acetylcholine receptor M2. The class given is functional. Summed up:
as §1

Series [4] concerns the target Muscarinic acetylcholine receptors; M1 & M2 (Homo sapiens) (UniProt P11229+P08172). In words: Selectivity ratio of M1 muscarinic receptor to that of M2 muscarinic receptor. The series is classed as protein assay. The method, boiled down:
as §1

The target of series [5] is Muscarinic acetylcholine receptors; M2 & M3 (Homo sapiens) (UniProt P20309+P08172). In words: Selectivity ratio of M3 muscarinic receptor to that of M2 muscarinic receptor. The series is classed as protein assay. The method, boiled down:
as §1

pKi: −log10 of the molar value.

Sequence of Muscarinic acetylcholine receptors; M2 & M3 (Homo sapiens) (P20309 whole entry, looked up, one chain of several): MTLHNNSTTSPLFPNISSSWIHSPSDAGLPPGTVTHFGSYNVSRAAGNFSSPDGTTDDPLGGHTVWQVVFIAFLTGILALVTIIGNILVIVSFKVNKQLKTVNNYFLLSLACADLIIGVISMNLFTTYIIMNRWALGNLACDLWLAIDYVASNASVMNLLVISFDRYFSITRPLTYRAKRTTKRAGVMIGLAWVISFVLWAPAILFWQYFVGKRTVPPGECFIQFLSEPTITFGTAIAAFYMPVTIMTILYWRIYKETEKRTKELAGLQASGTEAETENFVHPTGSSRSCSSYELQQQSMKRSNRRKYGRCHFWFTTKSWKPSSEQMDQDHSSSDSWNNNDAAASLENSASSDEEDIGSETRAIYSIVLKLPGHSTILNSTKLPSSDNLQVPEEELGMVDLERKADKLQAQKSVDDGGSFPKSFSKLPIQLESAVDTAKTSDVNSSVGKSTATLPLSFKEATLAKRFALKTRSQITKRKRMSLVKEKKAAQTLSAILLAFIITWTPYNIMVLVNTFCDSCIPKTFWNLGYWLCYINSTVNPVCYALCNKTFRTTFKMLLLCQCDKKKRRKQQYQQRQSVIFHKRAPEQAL
Sequence of Muscarinic acetylcholine receptors; M1 & M2 (Homo sapiens) (P11229 whole entry, looked up, one chain of several): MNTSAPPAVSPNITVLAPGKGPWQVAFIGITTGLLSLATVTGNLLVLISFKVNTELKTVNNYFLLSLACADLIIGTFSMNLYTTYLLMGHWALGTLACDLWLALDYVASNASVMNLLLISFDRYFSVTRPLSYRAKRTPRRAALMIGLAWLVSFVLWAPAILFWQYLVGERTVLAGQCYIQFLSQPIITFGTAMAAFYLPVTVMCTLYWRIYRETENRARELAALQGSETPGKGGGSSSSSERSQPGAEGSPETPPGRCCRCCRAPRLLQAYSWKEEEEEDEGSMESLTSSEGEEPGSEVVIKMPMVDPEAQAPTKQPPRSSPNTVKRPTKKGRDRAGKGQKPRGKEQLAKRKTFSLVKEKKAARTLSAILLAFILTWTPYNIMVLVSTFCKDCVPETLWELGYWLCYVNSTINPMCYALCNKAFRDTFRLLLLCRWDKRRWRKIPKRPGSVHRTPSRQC

Turning to `COc1ccc(S(=O)(=O)c2ccc(C3(C4CCN(C5CCN(C(=O)c6cccc7c(F)cc(F)cc67)CC5)CC4)OCCO3)cc2)cc1`, the AUC at 6 h in series [1] was found to be 367 ng·h/mL. In the series with Rattus norvegicus, the MD is listed as 133%. In series [2], this molecule gave a pKi of 9.64.
In series [3], `COc1ccc(S(=O)(=O)c2ccc(C3(C4CCN(C5CCN(C(=O)c6cccc7ccccc67)CC5)CC4)OCCO3)cc2)cc1` gave a pKi of 9.85.
Turning to `COc1ccc(S(=O)(=O)c2ccc(C3(C4CCN(C5CCN(C(=O)c6cccc7cc(F)ccc67)CC5)CC4)OCCO3)cc2)cc1`, in series [3], the pKi was 9.09.
As for `COc1ccc(S(=O)(=O)c2ccc(C3(C4CCN(C5CCN(C(=O)c6ccc(F)c7ccccc67)CC5)CC4)OCCO3)cc2)cc1`, the negative logarithm of the Ki (pKi) in series [3] was 9.29. Moreover, the MD with Rattus norvegicus came to 180%.
In the case of `CCCS(=O)(=O)N1CCC(N2CCC(C3(c4ccc(S(=O)(=O)c5ccc(OC)cc5)cc4)OCCO3)CC2)CC1`, the results for the Selectivity ratio in series [4] and in series [5] were 18.3 and 25.3, respectively. The molecule also had a pKi in series [2] of 7.48.
`COc1ccc(S(=O)(=O)c2ccc(C3(C4CCN(C5CCN(C(=O)c6cccc7ccc(F)cc67)CC5)CC4)OCCO3)cc2)cc1`: in series [3], the pKi was 8.92.
On to `CCCS(=O)(=O)N1CCC(N2CCC(C3(c4ccc(S(=O)(=O)c5ccc6c(c5)OCO6)cc4)OCCO3)CC2)CC1`, for which the Selectivity ratio in series [4] came out at 102; in series [5], 93.
In series [3], `COc1ccc(S(=O)(=O)c2ccc(C3(C4CCN(C5CCN(C(=O)c6cccc7cc(Cl)ccc67)CC5)CC4)OCCO3)cc2)cc1` had a negative logarithm of the Ki (pKi) of 8.85.
Take `COc1ccc(S(=O)(=O)c2ccc(C3(C4CCN(C5CCN(C(=O)c6cccc7c(F)ccc(F)c67)CC5)CC4)OCCO3)cc2)cc1`: in the series on Rattus norvegicus, the MD is reported as 120%. The molecule also had a pKi in series [2] of 9.54.
Regarding `COc1ccc(S(=O)(=O)c2ccc(C3(C4CCN(C5CCN(C(=O)c6cccc7c(Br)cccc67)CC5)CC4)OCCO3)cc2)cc1`, in series [1], the AUC at 6 h worked out at 702 ng·h/mL. Further, in series [3], the pKi was 9.29. In the series on Rattus norvegicus, the MD came to 125%.
`COc1ccc(S(=O)(=O)c2ccc(C3(C4CCN(C5CCN(C(=O)c6cccc7cccc(F)c67)CC5)CC4)OCCO3)cc2)cc1`: the negative logarithm of the Ki (pKi) in series [2] is 9.00.
Molecule `COc1ccc(S(=O)(=O)c2ccc(C3(C4CCN(C5CCN(C(=O)c6cccc7c(F)cccc67)CC5)CC4)OCCO3)cc2)cc1` yielded an AUC at 6 h in series [1] of 130 ng·h/mL. This molecule had a pKi in series [3] of 9.70. For the same molecule, the MD in the series with Rattus norvegicus came out at 140%.
